These results are taken from PubChem BioAssay.

Values without a mark were called inactive. Results filed as inconclusive are left out. Calls of active or inactive are those of the source.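 The calls were made as follows, unless noted: active = viability increase at or above a cutoff of the median across tested compounds plus 3 SD (cut at about 8.5% in these data, passing the limit was not always enough); inconclusive = some gains above the cutoff, reason not given; inactive = the rest.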

Assay [1] in a line: S. cerevisiae growth inhibition in permissive medium (OD615), pilot counter-assay for S. cerevisiae lifespan shortening project, permissive growth control (AID 705;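 active = growth inhibition above 25% in both replicates, a cutoff set 3 SD above the mean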). The note with it: OD615, 24 h, at 10 µM, stronger effect = higher value. The method in brief:
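Material: engineered DeaD yeast; compound dosing: one dose 10 µM, DMSO 0.25% final; measure: yeast growth inhibition indicated by reduced 24 h OD615; detection: OD615 turbidity read; incubation: cells pre-grown 4 h, then 24 h compound exposure, 30 °C humidified; medium: permissive synthetic complete medium with raffinose and galactose carbon sources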

Assay [2] is described as follows: S. cerevisiae growth inhibition in restrictive medium, OD615, pilot screen, restrictive growth control, yeast lifespan reduction project (AID 706;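 active = growth inhibition above a set limit, 3 SD over mean compound inhibition, in both replicates, cut at about 43% in these data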;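 also: modified DeaD lifespan yeast strain shifted to restrictive glucose medium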). The note with it: OD615, 48 h, at 10 µM, stronger effect = higher value. A digest of the protocol: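 material = engineered S. cerevisiae DeaD strain | medium = glucose-based CSMM-D restrictive medium | times = 4 h pre-incubation, 48 h exposure at 30 °C | technique = OD615 absorbance reading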

Assay [3] is described as follows: doxorubicin toxicity protection in MRP-1 cells – H69AR cells, CellTiter-Glo, duplicate, MRP-1 activator project, pilot screen (AID 807).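 Also: compound pretreatment 18-22 h then 72 h combined with doxorubicin; 0% = doxorubicin alone and 100% = vehicle without doxorubicin.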 The conditions noted are these: H69AR viability with doxorubicin, CellTiter-Glo luminescence; at 10 µM; stronger effect = higher value.
Assay [4] can be described thus: viability of HCT116 without oncogenic beta-catenin – human colon tumor cells, pilot screen (AID 823;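 active = cell viability at or below a set limit in both duplicate runs, the limit being the all-compound median minus 4 SD, cut at about 23% in these data, passing the limit was not always enough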;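 also: 0% = wells killed by 20 µM Hyamine and 100% = untreated DMSO cell wells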). The note with it: HCT116 beta-catenin knockout viability, CellTiter-Glo, 60 h; at 10 µM; stronger effect = lower value.
The nature of assay [5]: viability of PTEN-null HCT116 cells – cell-based, HCT116 clonal line, CellTiter-Glo, pilot screen (AID 824;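 active = viability at or below 27.92% in each of two runs, the all-compound median minus 4 SD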;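 also: 0% = 20 µM Hyamine control and 100% = vehicle cell control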). The note with it: HCT116 PTEN-deleted viability, 60 h, at 10 µM, stronger effect = lower value.
Assay [6] in a line: RAM pathway blockade in budding yeast – dse1pr::URA3 reporter, 5-FOA selection, pilot screen (AID 869;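 active = inhibition over a set limit, the all-compound mean plus 3 SD, in both replicate runs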;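 also: 0% = DMSO wells with no growth and 100% = 10 µM 1-NA-PP1 with full growth; RAM network block rescues cells from 5-FOA so hits raise OD615 growth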). The conditions noted are these: S. cerevisiae dse1pr::URA3 5-FOA growth, OD615, 2 d; at 10 µM; stronger effect = higher value; strain carries analog-sensitive mutant Cbk1 kinase.
Assay [7] in a line: RAM signaling pathway blockade in yeast – S. cerevisiae, Pdr1DBD-CYC8 efflux-inhibited sensitized strain, primary screen (AID 1298;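 active = RAM network inhibition above 8.4% in each of two replicates, 3 SD over the compound average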;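 also: 0% = DMSO untreated cells without growth and 100% = 10 µM 1-NA-PP1 full growth; higher means more yeast growth rescued from 5-FOA killing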). The conditions noted are these: S. cerevisiae cbk1-as DSE1-URA3 strain, 5-FOA growth OD615, 2 d; at 50 µM; stronger effect = higher value.

Consider `CCc1nnc(NC(=O)CSc2nccn2-c2cccc(C)c2C)s1`, for which the growth inhibition was 2.46% in assay [1] and 32.5% in assay [2]. For the same compound, the viability increase in assay [3] was -5.37%. Also, the viability was 46.2% in assay [4] and 42.9% in assay [5]. The inhibition in assay [6] was 0.935%. The RAM network inhibition in assay [7] was 1.37%.

In the case of `CN=C1SC(CC(=O)Nc2ccccc2F)C(=O)N1C` (centres undefined), the growth inhibition is 0.635% in assay [1] and 0.465% in assay [2]. Further, the viability increase in assay [3] was -0.48%. The viability is 112% in assay [4] and 98.9% in assay [5]. The inhibition in assay [6] was 1.99%. In assay [7], the RAM network inhibition is 1.28%.

Regarding `CCOc1ccccc1C1C(C(N)=O)=C(C)Nc2nc(CCCO)nn21` (centres undefined), the results for the growth inhibition in assay [1] and in assay [2] were -13.8% and 2.83%, respectively. The viability increase in assay [3] is -1.39%. The viability in assay [4] is 100%; in assay [5], 102%. In assay [6], the inhibition was 2.46%. The RAM network inhibition in assay [7] was -1.1%.

As for `O=C(O)c1ccc2c(c1)N(Cc1cccc(F)c1)C(=O)CS2`, the growth inhibition is 2.4% in assay [1] and -0.16% in assay [2]. Also, the viability increase in assay [3] is 0.93%. Further, the viability in assay [4] and in assay [5] was 102% in each case. In assay [6], the inhibition is 0.2%. In addition, the RAM network inhibition in assay [7] is 1.36%.

Turning to `Cc1ccc(-c2nn(C)c(=O)c3ccccc23)cc1CNC(=O)c1ccco1`, the growth inhibition in assay [1] is -19.5%; in assay [2] it was -16.5%. The viability increase in assay [3] was -6.36%. Also, the viability is 78.3% in assay [4] and 72.9% in assay [5]. In assay [6], the inhibition is 1.3%. In addition, the RAM network inhibition in assay [7] was 6.65%.

On to `CC1CN(S(=O)(=O)c2ccc(Cl)c(S(=O)(=O)N3CC(C)OC(C)C3)c2)CC(C)O1` (centres undefined), for which the growth inhibition was -13.5% in assay [1] and -17.1% in assay [2]. For the same compound, the viability increase in assay [3] is -0.41%. Besides, the viability in assay [4] was 89%; in assay [5], 87.1%. Besides, the inhibition in assay [6] is 4.11%. Further, in assay [7], the RAM network inhibition was 1.17%.

Consider `O=C1CSC(=S)N1Cc1cccnc1`, for which the growth inhibition in assay [1] was -15.3%; in assay [2], 16.2%. Besides, the viability increase in assay [3] is -8.48%. The viability was 8.06% (active) in assay [4] and 9.45% (active) in assay [5]. For the same compound, the inhibition in assay [6] was 0.82%. In addition, the RAM network inhibition in assay [7] is -0.15%.

As to `CCOc1ccc(C2CC(=O)NC(SC)=C2C#N)cc1` (centres undefined), the growth inhibition in assay [1] was -15.8%; in assay [2], -15.5%. Also, the viability increase in assay [3] is -2.65%. Moreover, the figures for the viability in assay [4] and in assay [5] were 104% and 94.9%, respectively. Moreover, in assay [6], the inhibition was 0.595%. In assay [7], the RAM network inhibition was 6.38%.

Turning to `NC(=O)c1oc2ccccc2c1NC(=O)CCc1ccccc1`, the growth inhibition in assay [1] is 1.12%; in assay [2] it was 2.84%. Further, the viability increase in assay [3] was -2.96%. Moreover, the viability in assay [4] was 96.8%; in assay [5], 97.2%. In addition, the inhibition in assay [6] is 0.36%. Further, the RAM network inhibition in assay [7] was 3.76%.

As to `Cc1ccc(C2CC(c3ccco3)n3nc(N)nc3N2)cc1` (centres undefined), the growth inhibition was 4.36% in assay [1] and 11.9% in assay [2]. Besides, the viability increase in assay [3] is -1.44%. Besides, the viability in assay [4] was 96.5%; in assay [5], 99.8%. Moreover, in assay [6], the inhibition is -1.15%. Further, the RAM network inhibition in assay [7] was 3.41%.

Regarding `O=C(NCCO)c1ccc2[nH]c3c(c2c1)CCCC3`, the growth inhibition in assay [1] is -12.1%; in assay [2], -18.9%. Besides, in assay [3], the viability increase was -0.28%. Also, the viability was 98.9% in assay [4] and 96.1% in assay [5]. In addition, the inhibition in assay [6] is 1.46%. In addition, in assay [7], the RAM network inhibition is 4.19%.

Take `CCOC(=O)C(CCC#N)(CCC#N)C(=O)OCC`: the growth inhibition in assay [1] was -11.9%; in assay [2], -5.42%. Also, the viability increase in assay [3] was -0.16%. In addition, the viability in assay [4] is 95.9%; in assay [5], 102%. For the same compound, the inhibition in assay [6] is 0.445%. In addition, the RAM network inhibition in assay [7] was 5.31%.

Take `Clc1ccc(C2CC(c3cccs3)n3ncnc3N2)c(Cl)c1` (centres undefined): the growth inhibition is -5.32% in assay [1] and 17.4% in assay [2]. In addition, the viability increase in assay [3] is -4.06%. For the same compound, the viability is 78.7% in assay [4] and 69.3% in assay [5]. Further, the inhibition in assay [6] was 2.1%. The RAM network inhibition in assay [7] was 2.15%.

On to `CN(Cc1ccccc1)C(=O)COC(=O)c1ccc2c(c1)OCO2`, for which the growth inhibition is -6.52% in assay [1] and -18.6% in assay [2]. For the same compound, the viability increase in assay [3] was 0.42%. Further, the viability in assay [4] is 101%; in assay [5], 104%. Moreover, the inhibition in assay [6] was 0.11%. Also, in assay [7], the RAM network inhibition was 0.88%.

`COc1ccc(NC(=O)C2CCN(S(=O)(=O)c3cccc4cccnc34)CC2)cc1OC`: the growth inhibition in assay [1] is -4.2%; in assay [2] it was 0.21%. Also, the viability increase in assay [3] is -1.69%. Besides, the viability in assay [4] was 107%; in assay [5], 96.6%. Also, the inhibition in assay [6] was 1.41%. In addition, the RAM network inhibition in assay [7] is 1.04%.

As to `COC(=O)c1ccc(CSc2nc3c(c(=O)n2-c2ccc(Br)cc2)SCC3)o1`, the growth inhibition is -15.5% in assay [1] and -19.8% in assay [2]. Further, the viability increase in assay [3] is -3.79%. In addition, the viability is 80.9% in assay [4] and 76% in assay [5]. Further, in assay [6], the inhibition is 1.67%. Further, the RAM network inhibition in assay [7] is 7.53%.

Turning to `COc1cccc(C2CC(c3ccc(Cl)cc3)n3nc(N)nc3N2)c1` (centres undefined), the growth inhibition in assay [1] was -3.76%; in assay [2], 1.46%. For the same compound, the viability increase in assay [3] is 0.04%. The viability in assay [4] was 100%; in assay [5], 91.1%. In addition, the inhibition in assay [6] was 1.63%. Further, the RAM network inhibition in assay [7] is 7.39%.
